Experimental data published in article PMC8177101 (Chemical research in toxicology, 2020).

What was measured:
[1] = CellTiter Glo cytotoxicity; format: cell-based; settings: human
Procedure, shortened: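 Human HapMap lymphoblastoid lines grown in RPMI 1640 with 15% heat-inactivated FBS at 37 °C, 5% CO2, low passage (<10). Preliminary cytotoxicity dose-response to the test compound (a diepoxide) read by CellTiter Glo as cellular ATP level; IC50 taken from the dose-response curves.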

[2] = test system: HapMap lymphoblastoid cell lines; experiment: Apoptosis, Annexin V / PI flow cytometry; format: cell-based, human; settings: 0, 5 or 10 μM DEB, 24 h, 18 cell lines; Anova p < 0.001
[3] = test system: HapMap lymphoblastoid cell lines; experiment: Micronuclei; format: cell-based, human; settings: then 96 h in fresh media, averaged over all cell lines
Procedure, shortened: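 Ten GSTT1-negative and 8 GSTT1-positive lymphoblastoid lines were grown in RPMI 1640 with 15% heat-inactivated FBS at 37 °C, 5% CO2, passage <10. Cells were seeded at 0.5 million per 4 ml and rested 24 h. They were exposed to 0, 5 or 10 μM test compound for 6 h in triplicate, pelleted, then held 96 h in fresh medium. Micronuclei were scored with the Litron kit by flow cytometry.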

[4] = ref [10], [11]; cited from earlier work

## C1OC1C1CO1 (centres unmarked) [DEB, 1,2,3,4-diepoxybutane]
[1]
  IC50: 2 to 6 µM
[2]
  percentage of Annexin V-labeled cells: increase in the percentage of Annexin V-labeled cells
[3]; 5 μM DEB 6 h
  fold increase of mean percent of MN positive cells: 1.8 fold
[3]; 10 μM DEB 6 h
  fold increase of mean percent of MN positive cells: 2.4 fold
[4]
  mutagenic potency as compared to BD-derived monoepoxides: up to 200 fold
